Test results as given in ChEMBL document CHEMBL3994605, “Synthesis and biological evaluation of curcumin inspired indole analogues as tubulin polymerization inhibitors” (Eur J Med Chem, 2017).
Counter-ions that a name gives are not always drawn.

Legend:
BT-549 [1] = test: Antiproliferative activity against human BT549 cells after 48 hrs by MTT assay; type: functional, cell-based; conditions: BT-549, 48 h
Method in brief: (§1)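 MTT read-out. Cells were seeded at 5 × 10^3 per well in DMEM or RPMI with 10% FBS and grown 24 h at 37 °C in CO2. Compound dilutions in medium, with vehicle control, were then added for 48 h. MTT (0.5 mg/mL in medium) was given for 4 h, formazan was dissolved in DMSO, and A570 was read. IC50 was taken from concentration–response curves as mean ± SD of three experiments run in triplicate.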

A549 = test: Antiproliferative activity against human A549 cells after 48 hrs by MTT assay; type: functional, cell-based; conditions: A549, 48 h; method in brief: as §1
MDA-MB-231 [2] = test: Antiproliferative activity against human MDA-MB-231 cells after 48 hrs by MTT assay; type: functional, cell-based; conditions: MDA-MB-231, 48 h; method in brief: as §1
4T1 = test: Antiproliferative activity against mouse 4T1 cells after 48 hrs by MTT assay; type: functional, cell-based; conditions: 4T1, 48 h; method in brief: as §1
PC-3 [3] = test: Antiproliferative activity against human PC3 cells after 48 hrs by MTT assay; type: functional, cell-based; conditions: PC-3, 48 h; method in brief: as §1
DU-145 [4] = test: Antiproliferative activity against human DU145 cells after 48 hrs by MTT assay; type: functional, cell-based; conditions: DU-145, 48 h; method in brief: as §1
HGC-27 = test: Antiproliferative activity against human HGC27 cells after 48 hrs by MTT assay; type: functional, cell-based; conditions: HGC-27, 48 h; method in brief: as §1
HeLa = test: Antiproliferative activity against human HeLa cells after 48 hrs by MTT assay; type: functional, cell-based; method in brief: as §1
MDA-MB-231 [5] = test: Potency index, ratio of curcumin IC50 to compound IC50 for human MDA-MB-231 cells; type: functional
BT-549 [6] = test: Potency index, ratio of curcumin IC50 to compound IC50 for human BT549 cells; type: functional
PC-3 [7] = test: Potency index, ratio of curcumin IC50 to compound IC50 for human PC3 cells; type: functional
DU-145 [8] = test: Potency index, ratio of curcumin IC50 to compound IC50 for human DU145 cells; type: functional
Sus scrofa = organism: Sus scrofa; test: Inhibition of porcine brain tubulin polymerization assessed as reduction in incorporation of fluorescent reporter at 10 uM by fluorescence based assay relative to control
Method in brief: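 Cell-free mix contained porcine brain tubulin (2 mg/mL) in 80 mM PIPES pH 6.9 with 2.0 mM MgCl2, 0.5 mM EGTA, 1.0 mM GTP and glycerol, with or without compound. Polymerization was tracked as a time-dependent fluorescence rise from reporter incorporation (ex 360, em 440 nm), with nocodazole as positive control. Inhibition was scored versus the untreated control. For IC50, the concentration giving 50% inhibition of assembly was used.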

Row | SMILES | IC50 (BT-549 [1]) [µM] | IC50 (A549) [µM] | IC50 (MDA-MB-231 [2]) [µM] | IC50 (4T1) [µM] | IC50 (PC-3 [3]) [µM] | IC50 (DU-145 [4]) [µM] | IC50 (HGC-27) [µM] | IC50 (HeLa) [µM] | Ratio IC50 (MDA-MB-231 [5]) | Ratio IC50 (BT-549 [6]) | Ratio IC50 (PC-3 [7]) | Ratio IC50 (DU-145 [8]) | inhibition (Sus scrofa) [%]
1 | O=C(/C=C/c1ccc(Cl)cc1)/C=C/c1cn(Cc2ccccc2)c2ccccc12 | > 50 | > 50 | > 50 | > 50 | > 50 | > 50 | > 50 | > 50 |  |  |  |  | 
2 | COc1cc(OC)c(/C=C/C(=O)/C=C/c2cn(Cc3ccc(Cl)cc3)c3ccccc23)c(OC)c1 | > 50 | > 50 | > 50 | > 50 | > 50 | > 50 | > 50 | 40.9 |  |  |  |  | 
3 | COc1ccc(/C=C/C(=O)/C=C/c2cn(Cc3cccc(F)c3)c3ccccc23)cc1 | 40.4 | > 50 | > 50 | > 50 | > 50 | > 50 | > 50 | > 50 |  |  |  |  | 
4 | COc1ccc(/C=C/C(=O)/C=C/c2cn(Cc3ccc(OC(F)(F)F)cc3)c3ccccc23)cc1OC | 50.1 | > 50 | > 50 | > 50 | > 50 | > 50 | > 50 | 50.5 |  |  |  |  | 
5 | COc1ccc(OC)c(/C=C/C(=O)/C=C/c2cn(Cc3ccc(C(F)(F)F)cc3)c3ccccc23)c1 | > 50 | > 50 | > 50 | > 50 | > 50 | > 50 | > 50 | > 50 |  |  |  |  | 
6 | COc1cc(OC)c(/C=C/C(=O)/C=C/c2c[nH]c3ccccc23)c(OC)c1 | 10.5 |  | 46.4 | 13.9 | 3.12 |  |  |  | 0.3 | 2.4 | 3.9 |  | 
7 | COc1cc(OC)c(/C=C/C(=O)/C=C/c2cn(Cc3ccccc3)c3ccccc23)c(OC)c1 | > 50 | > 50 | > 50 | > 50 | > 50 | > 50 | > 50 | 50.1 |  |  |  |  | 
8 | COc1ccc(OC)c(/C=C/C(=O)/C=C/c2cn(Cc3ccc(F)cc3)c3ccccc23)c1 | 50.1 | > 50 | > 50 | > 50 | > 50 | > 50 | > 50 | 50.9 |  |  |  |  | 
9 | COc1cc(OC)c(OC)cc1/C=C/C(=O)/C=C/c1cn(Cc2ccc(C(F)(F)F)cc2)c2ccccc12 | 25.2 | > 50 | > 50 | 25.9 | > 50 | > 50 | 40.1 | 50.6 |  |  |  |  | 
10 | CC[C@]1(O)C[C@H]2CN(CCc3c([nH]c4ccccc34)[C@@](C(=O)OC)(c3cc4c(cc3OC)N(C=O)[C@H]3[C@@](O)(C(=O)OC)[C@H](OC(C)=O)[C@]5(CC)C=CCN6CC[C@]43[C@@H]65)C2)C1 [VINCRISTINE SULFATE] | 0.0547 | 0.172 | 0.117 |  | 0.0276 | 0.0723 |  |  |  |  |  |  | 
11 | COc1cc(OC)c(OC)cc1/C=C/C(=O)/C=C/c1cn(Cc2ccc(F)cc2)c2ccccc12 | 25.1 | 50.1 | > 50 | 25.2 | > 50 | > 50 | 40.2 | 30.7 |  |  |  |  | 
12 | COc1ccc(/C=C/C(=O)/C=C/c2cn(Cc3ccc(Cl)cc3)c3ccccc23)cc1 | 50.4 | > 50 | > 50 | > 50 | > 50 | > 50 | > 50 | 50 |  |  |  |  | 
13 | COc1cc(OC)c(/C=C/C(=O)/C=C/c2cn(Cc3ccc(C(F)(F)F)cc3)c3ccccc23)c(OC)c1 | > 50 | > 50 | > 50 | > 50 | > 50 | > 50 | > 50 | > 50 |  |  |  |  | 
14 | COc1ccc(/C=C/C(=O)/C=C/c2cn(Cc3ccccc3)c3ccccc23)cc1 | 40.1 | > 50 | > 50 | 50.2 | > 50 | > 50 | > 50 | > 50 |  |  |  |  | 
15 | COc1ccc(/C=C/C(=O)/C=C/c2cn(Cc3ccc(F)cc3)c3ccccc23)cc1 | > 50 | > 50 | > 50 | > 50 | > 50 | > 50 | > 50 | > 50 |  |  |  |  | 
16 | COc1ccc(/C=C/C(=O)/C=C/c2c[nH]c3ccccc23)cc1 | 31.4 | 45.1 | 32 | 21.6 | 3.51 | 13.6 | 24 |  |  |  |  |  | 
17 | O=C(/C=C/c1ccc(Cl)cc1)/C=C/c1c[nH]c2ccccc12 | 30.1 | > 50 | 50.2 | 40.2 | > 50 | > 50 | 50 | 25.2 |  |  |  |  | 
18 | COc1ccc(/C=C/C(=O)/C=C/c2c[nH]c3ccccc23)cc1OC | 4.69 | 30.2 | 15.7 | 21.9 | 5.52 | 13.3 | 7.45 | 6.44 | 1 | 5.3 | 2.2 | 2.1 | 39.7
19 | COc1cc(OC)c(/C=C/C(=O)/C=C/c2cn(Cc3cccc(F)c3)c3ccccc23)c(OC)c1 | > 50 | > 50 | > 50 | > 50 | > 50 | > 50 | > 50 | 40.1 |  |  |  |  | 
20 | COc1cc(OC)c(/C=C/C(=O)/C=C/c2cn(Cc3ccc(F)cc3)c3ccccc23)c(OC)c1 | > 50 | > 50 | > 50 | > 50 | > 50 | > 50 | 50.8 | > 50 |  |  |  |  | 
21 | COc1cc(OC)c(OC)cc1/C=C/C(=O)/C=C/c1cn(Cc2ccccc2)c2ccccc12 | 40.6 | > 50 | > 50 | 40.8 | > 50 | > 50 | > 50 | 50.1 |  |  |  |  | 
22 | COc1cc(/C=C/C(=O)CC(=O)/C=C/c2ccc(O)c(OC)c2)ccc1O [CURCUMIN] | 24.9 |  | 15.8 |  | 12.2 | 28.4 |  | 25.4 |  |  |  |  | 
23 | COc1ccc(/C=C/C(=O)/C=C/c2cn(Cc3ccc(C(F)(F)F)cc3)c3ccccc23)cc1 | > 50 | > 50 | > 50 | > 50 | > 50 | > 50 | > 50 | > 50 |  |  |  |  | 
24 | COc1ccc(/C=C/C(=O)/C=C/c2cn(Cc3ccc(F)cc3)c3ccccc23)cc1OC | 30.1 | > 50 | > 50 | 40 | > 50 | > 50 | 50.3 | > 50 |  |  |  |  | 
25 | COc1ccc(OC)c(/C=C/C(=O)/C=C/c2cn(Cc3ccccc3)c3ccccc23)c1 | > 50 | > 50 | > 50 | > 50 | > 50 | > 50 | > 50 | > 50 |  |  |  |  | 
